In brackets after ≈: the same amount, converted by molar mass.
How the values were obtained:
Format in all cases: functional
[1] = tested on: Streptococcus pneumoniae; assay: Antimicrobial activity against Streptococcus pneumoniae 10 expressing mefA after 20 hrs by agar dilution method; settings: Streptococcus pneumoniae, 20 h; read-out: MIC
How it was run: (§1)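 Streptococci, H. influenzae and M. catarrhalis were precultured on blood agar plates. Suspensions of about 10⁶ CFU/ml were inoculated onto sensitivity disk agar supplemented with 5% horse blood and incubated at 37 °C for 20 h. MIC was read as the lowest drug concentration with no visible growth.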

[2] = tested on: Streptococcus pneumoniae; assay: Antimicrobial activity against drug-susceptible Streptococcus pneumoniae DP1 Type1 after 20 hrs by agar dilution method; how it was run: as §1
[3] = tested on: Staphylococcus aureus; assay: Antimicrobial activity against drug-susceptible Staphylococcus aureus 209P JC-1 after 20 hrs by agar dilution method; settings: Staphylococcus aureus, 209P, 20 h; read-out: MIC
How it was run: (§2)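 Agar dilution MIC. S. aureus seed culture was grown in sensitivity test broth. Cell suspension (about 10⁶ CFU/ml) was inoculated onto sensitivity disk agar with 5% horse blood and incubated at 37 °C for 20 h. MIC was the lowest drug concentration that prevented visible growth.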

[4] = tested on: Streptococcus pneumoniae; assay: Antimicrobial activity against Streptococcus pneumoniae 6 constitutively expressing ermB after 20 hrs by agar dilution method; settings: Streptococcus pneumoniae, 20 h; read-out: MIC; how it was run: as §1
[5] = tested on: Streptococcus pneumoniae; assay: Antimicrobial activity against Streptococcus pneumoniae 8 expressing inducible ermB after 20 hrs by agar dilution method; how it was run: as §1
[6] = tested on: Streptococcus pneumoniae; assay: Antimicrobial activity against drug-susceptible Streptococcus pneumoniae 3 after 20 hrs by agar dilution method; settings: Streptococcus pneumoniae, 20 h; read-out: MIC; how it was run: as §1
[7] = tested on: Staphylococcus aureus; assay: Antimicrobial activity against Staphylococcus aureus 4 constitutively expressing ermA after 20 hrs by agar dilution method; how it was run: as §2
[8] = tested on: Streptococcus pneumoniae; assay: Antimicrobial activity against drug-susceptible Streptococcus pneumoniae 2 after 20 hrs by agar dilution method; settings: Streptococcus pneumoniae, 20 h; read-out: MIC; how it was run: as §1
[9] = tested on: Moraxella catarrhalis; assay: Antimicrobial activity against drug-susceptible Moraxella catarrhalis 2 after 20 hrs by agar dilution method; settings: Moraxella catarrhalis, 20 h; read-out: MIC; how it was run: as §1
[10] = tested on: Streptococcus pneumoniae; assay: Antimicrobial activity against Streptococcus pneumoniae 5 constitutively expressing ermB/mefA after 20 hrs by agar dilution method; settings: Streptococcus pneumoniae, 20 h; read-out: MIC; how it was run: as §1
[11] = tested on: Haemophilus influenzae; assay: Antimicrobial activity against drug-susceptible Haemophilus influenzae 4 after 20 hrs by agar dilution method; settings: Haemophilus influenzae, 20 h; read-out: MIC; how it was run: as §1
[12] = tested on: Haemophilus influenzae; assay: Antimicrobial activity against drug-susceptible Haemophilus influenzae 3 after 20 hrs by agar dilution method; settings: Haemophilus influenzae, 20 h; read-out: MIC; how it was run: as §1
[13] = tested on: Streptococcus pneumoniae; assay: Antimicrobial activity against Streptococcus pneumoniae 7 expressing inducible ermB after 20 hrs by agar dilution method; how it was run: as §1
[14] = tested on: Streptococcus pyogenes; assay: Antimicrobial activity against Streptococcus pyogenes 3 expressing mefA after 20 hrs by agar dilution method; how it was run: as §1
[15] = tested on: Staphylococcus aureus; assay: Antimicrobial activity against drug-susceptible Staphylococcus aureus 2 after 20 hrs by agar dilution method; settings: Staphylococcus aureus, 20 h; read-out: MIC; how it was run: as §2
[16] = tested on: Staphylococcus aureus; assay: Antimicrobial activity against Staphylococcus aureus 5 expressing inducible ermB after 20 hrs by agar dilution method; settings: Staphylococcus aureus, 20 h; read-out: MIC; how it was run: as §2
[17] = tested on: Staphylococcus aureus; assay: Antimicrobial activity against drug-susceptible Staphylococcus aureus 3 after 20 hrs by agar dilution method; settings: Staphylococcus aureus, 20 h; read-out: MIC; how it was run: as §2
[18] = tested on: Streptococcus pneumoniae; assay: Antimicrobial activity against Streptococcus pneumoniae 9 expressing mefA after 20 hrs by agar dilution method; how it was run: as §1
[19] = tested on: Streptococcus pyogenes; assay: Antimicrobial activity against Streptococcus pyogenes 2 constitutively expressing ermB after 20 hrs by agar dilution method; how it was run: as §1
[20] = tested on: Streptococcus pyogenes; assay: Antimicrobial activity against drug-susceptible Streptococcus pyogenes 1 after 20 hrs by agar dilution method; settings: Streptococcus pyogenes, 20 h; read-out: MIC; how it was run: as §1
[21] = tested on: Haemophilus influenzae; assay: Antimicrobial activity against drug-susceptible Haemophilus influenzae 1 after 20 hrs by agar dilution method; settings: Haemophilus influenzae, 20 h; read-out: MIC; how it was run: as §1
[22] = tested on: Haemophilus influenzae; assay: Antimicrobial activity against drug-susceptible Haemophilus influenzae 2 after 20 hrs by agar dilution method; settings: Haemophilus influenzae, 20 h; read-out: MIC; how it was run: as §1
[23] = tested on: Streptococcus pneumoniae; assay: Antimicrobial activity against Streptococcus pneumoniae 4 constitutively expressing ermB after 20 hrs by agar dilution method; settings: Streptococcus pneumoniae, 20 h; read-out: MIC; how it was run: as §1
[24] = tested on: Moraxella catarrhalis; assay: Antimicrobial activity against drug-susceptible Moraxella catarrhalis 1 after 20 hrs by agar dilution method; how it was run: as §1
[25] = tested on: Staphylococcus aureus; assay: Antimicrobial activity against Staphylococcus aureus 6 expressing inducible ermB after 20 hrs by agar dilution method; how it was run: as §2
[26] = Streptococcus pneumoniae, 20 h, read-out: MIC
[27] = Streptococcus pyogenes, 20 h, read-out: MIC
[28] = Moraxella catarrhalis, 20 h, read-out: MIC

MIC [1] [µg/mL] | MIC [2, 26] [µg/mL] | MIC [3] [µg/mL] | MIC [4] [µg/mL] | MIC [6] [µg/mL] | MIC [7] [µg/mL] | MIC [8] [µg/mL] | MIC [9] [µg/mL] | MIC [10] [µg/mL] | MIC [11] [µg/mL] | MIC [12] [µg/mL] | MIC [15] [µg/mL] | MIC [16] [µg/mL] | MIC [17] [µg/mL] | MIC [19] [µg/mL] | MIC [20] [µg/mL] | MIC [21] [µg/mL] | MIC [22] [µg/mL] | MIC [23] [µg/mL] | MIC [25] [µg/mL] | Structure (SMILES) | other results
0.13 (≈ 0.132 µM) | 0.06 (≈ 0.0609 µM) | 0.5 (≈ 0.507 µM) | 32 (≈ 32.5 µM) | 0.13 (≈ 0.132 µM) | 64 (≈ 65 µM) | 0.06 (≈ 0.0609 µM) | 2 (≈ 2.03 µM) | 32 (≈ 32.5 µM) | 16 (≈ 16.2 µM) | 16 (≈ 16.2 µM) | 2 (≈ 2.03 µM) | 0.5 (≈ 0.507 µM) | 0.5 (≈ 0.507 µM) | 32 (≈ 32.5 µM) | 0.25 (≈ 0.254 µM) | 32 (≈ 32.5 µM) | 8 (≈ 8.12 µM) | 32 (≈ 32.5 µM) | 1 (≈ 1.01 µM) | CCOC(=O)[C@H]1[C@H](C)O[C@@H](O[C@H]2[C@H](N(C)C)[C@@H](O)[C@H](O[C@H]3[C@@H](CC=O)C[C@@H](C)[C@@H](O)CN(C)CCC[C@H](C/C=C/c4ccc5ccccc5c4)OC(=O)C[C@@H](OC(=O)CC)[C@@H]3OC)O[C@@H]2C)C[C@@]1(C)O | MIC [5, 26]: 8 µg/mL (≈ 8.12 µM); MIC [13, 26]: 8 µg/mL (≈ 8.12 µM); MIC [14, 27]: 1 µg/mL (≈ 1.01 µM); MIC [18, 26]: 0.13 µg/mL (≈ 0.132 µM); MIC [24, 28]: 2 µg/mL (≈ 2.03 µM)
0.03 (≈ 0.0304 µM) | 0.015 (≈ 0.0152 µM) | 0.25 (≈ 0.253 µM) | 128 (≈ 130 µM) | 0.015 (≈ 0.0152 µM) | > 128 | 0.015 (≈ 0.0152 µM) | 2 (≈ 2.03 µM) | 128 (≈ 130 µM) | 8 (≈ 8.11 µM) | 8 (≈ 8.11 µM) | 0.5 (≈ 0.507 µM) | 0.25 (≈ 0.253 µM) | 0.25 (≈ 0.253 µM) | > 128 | 0.06 (≈ 0.0608 µM) | 32 (≈ 32.4 µM) | 2 (≈ 2.03 µM) | 128 (≈ 130 µM) | 0.5 (≈ 0.507 µM) | CCOC(=O)[C@H]1[C@H](C)O[C@@H](O[C@H]2[C@H](N(C)C)[C@@H](O)[C@H](O[C@H]3[C@@H](CC=O)C[C@@H](C)[C@@H](O)CN(C)CC(/C=C/Cc4cccc5cccnc45)CCOC(=O)C[C@@H](OC(=O)CC)[C@@H]3OC)O[C@@H]2C)C[C@]1(C)O (stereo not given in full) | MIC [5, 26]: 8 µg/mL (≈ 8.11 µM); MIC [13, 26]: 8 µg/mL (≈ 8.11 µM); MIC [14, 27]: 0.25 µg/mL (≈ 0.253 µM); MIC [18, 26]: 0.03 µg/mL (≈ 0.0304 µM); MIC [24, 28]: 1 µg/mL (≈ 1.01 µM)
0.03 (≈ 0.0304 µM) | 0.015 (≈ 0.0152 µM) | 0.25 (≈ 0.253 µM) | 128 (≈ 130 µM) | 0.015 (≈ 0.0152 µM) | > 128 | 0.03 (≈ 0.0304 µM) | 1 (≈ 1.01 µM) | 128 (≈ 130 µM) | 8 (≈ 8.11 µM) | 8 (≈ 8.11 µM) | 0.5 (≈ 0.507 µM) | 0.13 (≈ 0.132 µM) | 0.13 (≈ 0.132 µM) | > 128 | 0.03 (≈ 0.0304 µM) | 32 (≈ 32.4 µM) | 2 (≈ 2.03 µM) | 128 (≈ 130 µM) | 0.25 (≈ 0.253 µM) | CCOC(=O)[C@H]1[C@H](C)O[C@@H](O[C@H]2[C@H](N(C)C)[C@@H](O)[C@H](O[C@H]3[C@@H](CC=O)C[C@@H](C)[C@@H](O)CN(C)CC(/C=C/Cc4cncc5ccccc45)CCOC(=O)C[C@@H](OC(=O)CC)[C@@H]3OC)O[C@@H]2C)C[C@@]1(C)O (stereo not given in full) | MIC [5, 26]: 8 µg/mL (≈ 8.11 µM); MIC [13, 26]: 8 µg/mL (≈ 8.11 µM); MIC [14, 27]: 0.25 µg/mL (≈ 0.253 µM); MIC [18, 26]: 0.015 µg/mL (≈ 0.0152 µM); MIC [24, 28]: 1 µg/mL (≈ 1.01 µM)
0.13 (≈ 0.134 µM) |  | 0.5 (≈ 0.515 µM) | > 128 | 0.13 (≈ 0.134 µM) | > 128 | 0.13 (≈ 0.134 µM) | 2 (≈ 2.06 µM) | > 128 | 16 (≈ 16.5 µM) | 16 (≈ 16.5 µM) | 1 (≈ 1.03 µM) | 0.5 (≈ 0.515 µM) | 0.25 (≈ 0.257 µM) | > 128 | 0.25 (≈ 0.257 µM) | 32 (≈ 32.9 µM) | 2 (≈ 2.06 µM) | > 128 | 1 (≈ 1.03 µM) | CCOC(=O)[C@H]1[C@H](C)O[C@@H](O[C@H]2[C@H](N(C)C)[C@@H](O)[C@H](O[C@H]3[C@@H](CC=O)C[C@@H](C)[C@@H](O)CN(C)CCC(C/C=C/c4cnc5ccccc5c4)NC(=O)C[C@@H](OC(=O)CC)[C@@H]3OC)O[C@@H]2C)C[C@@]1(C)O (stereo in doubt; form 1) | MIC [2]: 0.06 µg/mL (≈ 0.0618 µM); MIC [5]: 32 µg/mL (≈ 32.9 µM); MIC [13]: 32 µg/mL (≈ 32.9 µM); MIC [14]: 1 µg/mL (≈ 1.03 µM); MIC [18]: 0.13 µg/mL (≈ 0.134 µM); MIC [24]: 2 µg/mL (≈ 2.06 µM)

Source: ChEMBL document CHEMBL1151705, “Novel azalides derived from 16-membered macrolides. Part II: Isolation of the linear 9-formylcarboxylic acid and its sequential macrocyclization with an amino alcohol or an azidoamine” (2008)
